Data published in ChEMBL document CHEMBL5303300, “EUbOPEN Chemogenomics Library - Multiplex” (2023).
Values joined by “and” are separate entries in the source; they are usually repeats but may differ in a detail not shown here. Equal entries are not always repeated.

Tests used:
HEK-293T = assay: Multiplex assay against HEK293T; assay type: toxicity, cell-based; conditions: human, number of replicates 2
Summary of the method: (§1)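 With compound added, live cells were imaged on a CQ1 microscope at 37°C and 5% CO2; staining with Hoechst33342, BioTracker Green Microtubule Cytoskeleton Dye, MitoTracker Red and Annexin V Alexa Fluor 680 had been done at seeding. The CellPathfinder machine-learning gating scheme split cells into Hoechst high-intensity objects or normal cells, normal cells into healthy, pyknosed or fragmented nuclei, and pyknosed cells into mitotic or apoptotic. The tubulin, mitochondrial-mass and membrane-permeability phenotypes are per cents of healthy-nucleus cells.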

U2OS = assay: Multiplex assay against U2OS; assay type: toxicity, cell-based; conditions: human, number of replicates 2; summary of the method: as §1
[1] = 24 h, 1 µM, compound concentration 1 uM
[2] = 24 h, 10 µM, compound concentration 10 uM
[3] = 48 h, 1 µM, compound concentration 1 uM
[4] = 48 h, 10 µM, compound concentration 10 uM
[5] = 12 h, 1 µM, compound concentration 1 uM
[6] = 12 h, 10 µM, compound concentration 10 uM

With `CC(=O)N(CCN(C)C)c1ccc(N/C(=C2\C(=O)Nc3cc(Cl)ccc32)c2ccccc2)cn1` the “Population Normal (%)” value (HEK-293T; [1]) was 93% and 92%, the “Population Pyknosed Nuclei (%)” value (HEK-293T; [1]) was 9% and 8% and the “Population Tubulin-Different-Phenotype (%)” value (HEK-293T; [1]) was 51% and 49%. For the same molecule, the “Total Cell Count” value (HEK-293T; [1]) was 869 and 891, the “Population Apoptotic (%)” value (HEK-293T; [2]) was 87% and 94% and the “Population Fragmented Nuclei (%)” value (HEK-293T; [2]) was 6% and 4%. The “Population Healthy Nuclei (%)” value (HEK-293T; [2]) was 80% and 83%, the “Population Hoechst High Intensity Objects (%)” value (HEK-293T; [2]) was 20% and 23% and the “Population Membrane Permeable-Phenotype (%)” value (HEK-293T; [2]) was 0% and 2%. The “Population Mitochondria Different-Phenotype (%)” value (HEK-293T; [2]) was 95% and 92%, the “Population Mitotic Cells (%)” value (HEK-293T; [2]) was 12% and 5% and the “Population Normal (%)” value (HEK-293T; [2]) was 79% and 76%. The “Population Pyknosed Nuclei (%)” value (HEK-293T; [2]) was 13% and 12%, the “Population Tubulin-Different-Phenotype (%)” value (HEK-293T; [2]) was 93% and 92% and the “Total Cell Count” value (HEK-293T; [2]) was 229 and 181. The “Population Apoptotic (%)” value (HEK-293T; [3]) was 12% and 13%, the “Population Fragmented Nuclei (%)” value (HEK-293T; [3]) was 11% and 6% and the “Population Healthy Nuclei (%)” value (HEK-293T; [3]) was 83% and 88%. For the same molecule, the “Population Hoechst High Intensity Objects (%)” value (HEK-293T; [3]) was 7% and 9%, the “Population Membrane Permeable-Phenotype (%)” value (HEK-293T; [3]) was 3% and the “Population Mitochondria Different-Phenotype (%)” value (HEK-293T; [3]) was 1% and 3%. For the same molecule, the “Population Mitotic Cells (%)” value (HEK-293T; [3]) was 87% and 86%, the “Population Normal (%)” value (HEK-293T; [3]) was 93% and 90% and the “Population Pyknosed Nuclei (%)” value (HEK-293T; [3]) was 4% and 5%. The “Population Tubulin-Different-Phenotype (%)” value (HEK-293T; [3]) was 25% and 29%, the “Total Cell Count” value (HEK-293T; [3]) was 1828 and 1568 and the “Population Apoptotic (%)” value (HEK-293T; [4]) was 86% and 90%. The “Population Fragmented Nuclei (%)” value (HEK-293T; [4]) was 9% and 5%, the “Population Healthy Nuclei (%)” value (HEK-293T; [4]) was 81% and 83% and the “Population Hoechst High Intensity Objects (%)” value (HEK-293T; [4]) was 20% and 19%. The “Population Membrane Permeable-Phenotype (%)” value (HEK-293T; [4]) was 0% and 3%, the “Population Mitochondria Different-Phenotype (%)” value (HEK-293T; [4]) was 77% and 80% and the “Population Mitotic Cells (%)” value (HEK-293T; [4]) was 13% and 10%. For the same molecule, the “Population Normal (%)” value (HEK-293T; [4]) was 79% and 80%, the “Population Pyknosed Nuclei (%)” value (HEK-293T; [4]) was 8% and 10% and the “Population Tubulin-Different-Phenotype (%)” value (HEK-293T; [4]) was 93%. For the same molecule, the “Total Cell Count” value (HEK-293T; [4]) was 324 and 235, the “Population Apoptotic (%)” value (U2OS; [5]) was 72% and 71% and the “Population Healthy Nuclei (%)” value (U2OS; [5]) was 84% and 68%. The “Population Hoechst High Intensity Objects (%)” value (U2OS; [5]) was 0% and 1%, the “Population Membrane Permeable-Phenotype (%)” value (U2OS; [5]) was 1% and 10% and the “Population Mitochondria Different-Phenotype (%)” value (U2OS; [5]) was 0% and 2%. The “Population Mitotic Cells (%)” value (U2OS; [5]) was 27% and 28%, the “Population Normal (%)” value (U2OS; [5]) was 100% and 98% and the “Population Pyknosed Nuclei (%)” value (U2OS; [5]) was 11% and 12%. For the same molecule, the “Population Tubulin-Different-Phenotype (%)” value (U2OS; [5]) was 52% and 23%, the “Population Apoptotic (%)” value (U2OS; [6]) was 64% and 80% and the “Population Fragmented Nuclei (%)” value (U2OS; [6]) was 11% and 8%. For the same molecule, the “Population Healthy Nuclei (%)” value (U2OS; [6]) was 54% and 60%, the “Population Hoechst High Intensity Objects (%)” value (U2OS; [6]) was 0% and 1% and the “Population Membrane Permeable-Phenotype (%)” value (U2OS; [6]) was 13% and 19%. The “Population Mitochondria Different-Phenotype (%)” value (U2OS; [6]) was 86% and 59%, the “Population Mitotic Cells (%)” value (U2OS; [6]) was 35% and 19% and the “Population Normal (%)” value (U2OS; [6]) was 100% and 98%. The “Population Pyknosed Nuclei (%)” value (U2OS; [6]) was 33% and 30%, the “Population Tubulin-Different-Phenotype (%)” value (U2OS; [6]) was 86% and 71% and the “Population Apoptotic (%)” value (U2OS; [1]) was 72% and 40%. The “Population Fragmented Nuclei (%)” value (U2OS; [1]) was 3% and 11%, the “Population Healthy Nuclei (%)” value (U2OS; [1]) was 85% and 79% and the “Population Hoechst High Intensity Objects (%)” value (U2OS; [1]) was 0% and 1%. For the same molecule, the “Population Membrane Permeable-Phenotype (%)” value (U2OS; [1]) was 2% and 4%, the “Population Mitochondria Different-Phenotype (%)” value (U2OS; [1]) was 0% and the “Population Mitotic Cells (%)” value (U2OS; [1]) was 27% and 60%. The “Population Normal (%)” value (U2OS; [1]) was 100% and 98%, the “Population Pyknosed Nuclei (%)” value (U2OS; [1]) was 10% and 9% and the “Population Tubulin-Different-Phenotype (%)” value (U2OS; [1]) was 59% and 33%. For the same molecule, the “Population Apoptotic (%)” value (U2OS; [2]) was 93% and 88%, the “Population Fragmented Nuclei (%)” value (U2OS; [2]) was 10% and 16% and the “Population Healthy Nuclei (%)” value (U2OS; [2]) was 31% and 23%. For the same molecule, the “Population Hoechst High Intensity Objects (%)” value (U2OS; [2]) was 3% and 4%, the “Population Membrane Permeable-Phenotype (%)” value (U2OS; [2]) was 61% and 50% and the “Population Mitochondria Different-Phenotype (%)” value (U2OS; [2]) was 76% and 90%. The “Population Mitotic Cells (%)” value (U2OS; [2]) was 6% and 11%, the “Population Normal (%)” value (U2OS; [2]) was 96% and 95% and the “Population Pyknosed Nuclei (%)” value (U2OS; [2]) was 57% and 60%. The “Population Tubulin-Different-Phenotype (%)” value (U2OS; [2]) was 87% and 90%, the “Population Apoptotic (%)” value (U2OS; [3]) was 82% and 88% and the “Population Fragmented Nuclei (%)” value (U2OS; [3]) was 3% and 13%. The “Population Healthy Nuclei (%)” value (U2OS; [3]) was 86% and 66%, the “Population Hoechst High Intensity Objects (%)” value (U2OS; [3]) was 0% and the “Population Membrane Permeable-Phenotype (%)” value (U2OS; [3]) was 2% and 10%. The “Population Mitochondria Different-Phenotype (%)” value (U2OS; [3]) was 1% and 5%, the “Population Mitotic Cells (%)” value (U2OS; [3]) was 18% and 11% and the “Population Normal (%)” value (U2OS; [3]) was 99% and 100%. The “Population Pyknosed Nuclei (%)” value (U2OS; [3]) was 9% and 19%, the “Population Tubulin-Different-Phenotype (%)” value (U2OS; [3]) was 67% and 47% and the “Population Apoptotic (%)” value (U2OS; [4]) was 92% and 100%. The “Population Fragmented Nuclei (%)” value (U2OS; [4]) was 26% and 38%, the “Population Healthy Nuclei (%)” value (U2OS; [4]) was 11% and 2% and the “Population Hoechst High Intensity Objects (%)” value (U2OS; [4]) was 3% and 2%. The “Population Membrane Permeable-Phenotype (%)” value (U2OS; [4]) was 52% and 100%, the “Population Mitochondria Different-Phenotype (%)” value (U2OS; [4]) was 48% and 100% and the “Population Mitotic Cells (%)” value (U2OS; [4]) was 7% and 0%. For the same molecule, the “Population Normal (%)” value (U2OS; [4]) was 96% and 98%, the “Population Pyknosed Nuclei (%)” value (U2OS; [4]) was 61% and 59% and the “Population Tubulin-Different-Phenotype (%)” value (U2OS; [4]) was 100%.
